Assay results gathered from unrelated publications.
Compare with care: the assays were run in different laboratories.

| SMILES | host | matrix | route | dose | setting | Tmax |
| --- | --- | --- | --- | --- | --- | --- |
| CC(C)(Sc1ccncc1-c1ccc(C#N)c2ccccc12)C(=O)O | male human | plasma | oral | 20 mg | single dose, fasted, healthy volunteers | 0.5 h |
| Cc1nc(-c2cn3c(n2)-c2ccc(-c4cnn(C(C)(C)C(N)=O)c4)cc2OCC3)n(C(C)C)n1 | human | plasma | oral | 2 mg | patients | 3.97 h |
| NS(=O)(=O)NCCNc1nonc1C(=NO)Nc1ccc(F)c(Br)c1 | human | plasma | oral | 100 mg | multiple doses, twice daily, steady state, patients | 2 h |
| CS(=O)(=O)CCC#N | human | plasma | oral | 300 mg | single dose, fasted | 1.5 h |
| C#C[C@]1(COP(=O)(O)OP(=O)(O)OP(=O)(O)O)O[C@@H](n2cnc3c(N)nc(F)nc32)C[C@@H]1O | human | plasma | oral | 100 mg | single dose | 24 h |
| C[C@@H](Nc1cc(F)cc(F)c1)c1cc(C(=O)N(C)C)cc2c(=O)cc(N3CCOCC3)oc12 | human | plasma | oral | 180 mg | single dose, patients | 1.98 h |
| Cn1cc(-c2ccc(S(=O)(=O)[C@@H]3C[C@@H](C(=O)NC4(C#N)CC4)N(C(=O)C4(C(F)(F)F)CC4)C3)c(C(F)(F)F)c2)cn1 | human | plasma | oral | 100 mg | single dose, fed | 5 h |
| CC(C)(O)c1ccccc1-c1ccc2[nH]c(/C=C/c3ccc(C(F)(F)F)cc3)nc2c1 | male human | plasma | oral | 5 mg | single dose, fasted | 3.95 h |
| CC(C)(C)OC[C@@H]1C(=O)NCCN1C(=O)C[C@H](N)Cc1cc(F)c(F)cc1F | male human | plasma | oral | 5 mg | multiple doses, steady state | 2 h |
| CC(C)[C@H](N)C(=O)NCCCS(=O)(=O)O | human | plasma | oral | 171 mg | multiple doses, twice daily, fasted | 0.5 h |
| CC(C)[C@](O)(c1ccc2cc(OC(F)F)c(OC(F)F)cc2c1)c1c[nH]nn1 | female human | plasma | oral | 600 mg | single dose | 2.5 h |
| CC(C)n1cc(C#N)c2cc(-n3cc(C(=O)O)cn3)ccc21 | human | plasma | oral | 800 mg | multiple doses, once daily, steady state | 4 h |
| O=C(Nc1c(Cl)cncc1Cl)c1ccc(OC(F)F)c(OCC2CC2)c1 | human | plasma | oral | 0.375 mg | multiple doses, once daily | 0.75 h |
| FC(F)(F)c1ccc(CNc2ccc(Cc3c[nH]c4ncc(Cl)cc34)cn2)cn1 | human | plasma | oral | 600 mg | single dose, healthy volunteers | 2.5 h |
| C[C@@]1(c2cc(NC(=O)c3ccc(C#N)cn3)ccc2F)C=CSC(N)=N1 | human | plasma | oral | 150 mg | single dose | 1.5 h |
| Oc1cc(O)c2c(c1)O[C@@H](c1ccc(O)c(O)c1)[C@@H](O)C2 | human | plasma | oral | 30 mg | single dose | 1 h |
| CCOc1cc2ncc(C#N)c(Nc3ccc(OCc4ccccn4)c(Cl)c3)c2cc1NC(=O)/C=C/[C@H]1CCCN1C | human | plasma | oral | 80 mg | single dose | 4.98 h |
| CCc1nc2c(C)cc(N3CCN(CC(=O)N4CC(O)C4)CC3)cn2c1N(C)c1nc(-c2ccc(F)cc2)c(C#N)s1 | human | plasma | oral | 600 mg | single dose, fed, healthy volunteers | 3.5 h |
| COc1ccc(Oc2cc(N(C)CCOc3ccc(CC4SC(=O)NC4=O)cc3)ncn2)cc1 (stereo not drawn) | male human | plasma | oral | 0.5 mg | multiple doses, once daily, steady state | 0.67 h |
| CO[C@@H]1[C@H](OC(=O)N2CC(CCN3CCOCC3)C2)CC[C@]2(CO2)[C@H]1[C@@]1(C)O[C@@H]1CC=C(C)C | human | plasma | subcutaneous | 4.8 mg | single dose, healthy volunteers | 0.25 h |
| C=CC(=O)N(C)CCOc1c(N)ncnc1-c1cc(F)cc(NC(=O)c2ccc(C3CC3)cc2F)c1C | human | blood | oral | 600 mg | single dose, healthy volunteers | 1.02 h |
| C=CC(=O)N1CCC(Oc2cc3c(Nc4ccc(Cl)c(Cl)c4F)ncnc3cc2OC)CC1 | human | plasma | oral | 16 mg | single dose, fasted | 1.26 h |
| COc1ccc([C@@H]2CN(C(=O)[C@@H](O)CO)C[C@@]2(C)[C@@H](C)O)cc1OC1CN(c2ccc(C)cn2)C1 | human | plasma | oral | 0.1 mg | single dose, healthy volunteers | 1 h |
| COc1cc(N2CCC(N3CCN(C)CC3)CC2)ccc1Nc1ncnc(Nc2ccccc2S(=O)(=O)C(C)C)n1 | human | plasma | oral | 75 mg | multiple doses, patients | 3.32 h |
| CCc1nc(C(N)=O)c(Nc2ccc(N3CCC(N4CCN(C)CC4)CC3)c(OC)c2)nc1NC1CCOCC1 | human | plasma | oral | 300 mg | multiple doses, patients | 6.93 h |
| c1cnc2ccc(Nc3nc(NC4CC4)c4nc[nH]c4n3)cc2c1 | human | plasma | oral | 400 mg/m² | patients | 6.5 h |
| Cc1nc(NC(=O)N2CCC[C@H]2C(N)=O)sc1-c1ccnc(C(C)(C)C(F)(F)F)c1 | human | plasma | oral | 90 mg | patients | 2 h |
| CCO[C@H]1CCN(Cc2c(OC)cc(C)c3[nH]ccc23)[C@H](c2ccc(C(=O)O)cc2)C1 | human | plasma | oral | 50 mg | multiple doses, twice daily, patients | 2 h |
| Nc1cc(C(F)(F)F)c(-c2cc(N3CCOCC3)nc(N3CCOCC3)n2)cn1 | human | plasma | oral | 100 mg/day | patients | 1.5 h |
| C#Cc1cccc(Nc2ncnc3cc(OCCOC)c(OCCOC)cc23)c1 | human | plasma | oral | 50 mg | patients | 4 h |
